Experiments:
[1] = Metabolic stability in mouse plasma assessed as half life at 2 uM measured after 0 to 120 mins by LC-MS/MS analysis; type: ADME, cell-free; conditions: time 0-120 min; for t1/2: 2 µM
[2] = Cmax in male CD-1 mouse at 3 mg/kg, iv measured upto 240 mins by LC/MS/MS analysis; type: ADME, organism-based; conditions: in vivo, 4 h
[3] = Tmax in male CD-1 mouse at 3 mg/kg, iv measured upto 240 mins by LC/MS/MS analysis; type: ADME, organism-based; conditions: in vivo, 4 h
In short: (§1)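 Mouse PK after single intravenous injection of 3 mg/kg; n = 3 animals per time point; plasma concentration–time profile used for observed and calculated PK parameters.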

[4] = Half life in male CD-1 mouse at 3 mg/kg, iv measured upto 240 mins by LC/MS/MS analysis; type: ADME, organism-based; conditions: in vivo, 4 h; in short: as §1
[5] = Cmax in male CD-1 mouse at 10 mg/kg, po measured upto 480 mins by LC-MS/MS analysis; type: ADME, organism-based; conditions: in vivo, 8 h
In short: (§2)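 Mouse PK after single oral dose of 10 mg/kg; n = 3 animals per time point; plasma concentration–time profile used for observed and calculated PK parameters.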

[6] = Half life in male CD-1 mouse at 10 mg/kg, po measured upto 480 mins by LC-MS/MS analysis; type: ADME, organism-based; conditions: in vivo, 8 h; in short: as §2
[7] = Oral bioavailability in male CD-1 mouse at 10 mg/kg measured upto 480 mins by LC-MS/MS analysis; type: ADME, organism-based; conditions: in vivo, 8 h; in short: as §2
[8] = Drug concentration in male CD-1 mouse plasma at 3 mg/kg, iv measured after 4 hrs by LC-MS/MS analysis; type: ADME, organism-based; in short: as §1
[9] = Drug concentration in male CD-1 mouse plasma at 10 mg/kg, po measured after 4 hrs by LC-MS/MS analysis; type: ADME, organism-based; in short: as §2
[10] = Metabolic stability in mouse liver microsomes assessed as half life at […] preincubated for 15 mins followed by NADPH cofactor addition and measured after 1 hr by LC-MS/MS analysis; type: ADME, Microsome; conditions: dose 4.6 µM, time 75 min
[11] = Drug concentration in male CD-1 mouse plasma at 10 mg/kg, po measured after 8 hrs by LC-MS/MS analysis; type: ADME, organism-based; in short: as §2

SMILES: FC(F)(F)c1cccc(Nc2nc(-c3ccccc3)cc(C3CCNCC3)n2)c1
- t1/2 [1]: > 2 h

SMILES: COc1cc(Nc2nc(-c3ccccc3)cc(C3CCNCC3)n2)ccn1
- t1/2 [1]: > 2 h

SMILES: c1ccc(-c2cc(Nc3ccc4cc[nH]c4c3)nc(C3CCNCC3)n2)cc1
- t1/2 [1]: > 2 h

SMILES: FC(F)(F)c1cc(Nc2nc(-c3ccccc3)cc(C3CCNCC3)n2)ccn1
- t1/2 [1]: > 2 h
- Cmax [2]: 643 ng/mL
- Tmax [3]: 5 min
- t1/2 [4]: 1.92 h
- Cmax [5]: 99 ng/mL
- t1/2 [6]: 1.52 h
- F [7]: 8%
- concentration at 4 h [8]: 84 ng/mL
- concentration at 4 h [9]: 40 ng/mL

SMILES: FC(F)(F)c1cccc(Nc2nc(-c3cccc4cnccc34)nc(C3CCNCC3)n2)c1
- half-life at 2 µM [1]: > 2 h
- half-life at […] [10]: > 1 h

SMILES: CN(C)c1cccc(Nc2nc(-c3ccccc3)cc(C3CCNCC3)n2)c1
- t1/2 [1]: 1 h

SMILES: Cn1ccc2ccc(Nc3cc(-c4ccccc4)nc(C4CCNCC4)n3)cc21
- t1/2 [1]: > 2 h

SMILES: FC(F)(F)Oc1cccc(Nc2nc(-c3ccccc3)cc(C3CCNCC3)n2)c1
- t1/2 [1]: > 2 h

SMILES: COc1ccc(Nc2nc(-c3ccccc3)cc(C3CCNCC3)n2)cc1OC
- half-life at 2 µM [1]: > 2 h
- Cmax [2]: 320 ng/mL
- Tmax [3]: 5 min
- t1/2 [4]: 4.28 h
- Cmax [5]: 140 ng/mL
- t1/2 [6]: 2.8 h
- F [7]: 22%
- concentration at 4 h [8]: 74 ng/mL
- concentration at 8 h [11]: 7 ng/mL

SMILES: COc1ccc(Nc2nc(-c3ccccc3)cc(C3CCNCC3)n2)cn1
- t1/2 [1]: > 2 h

SMILES: COC(=O)c1cc(Nc2nc(-c3ccccc3)cc(C3CCNCC3)n2)ccc1OC
- t1/2 [1]: 1.48 h

SMILES: Cn1ccc2cc(-c3nc(Nc4cccc(C(F)(F)F)c4)nc(C4CCNCC4)n3)ccc21
- half-life at 2 µM [1]: > 2 h
- half-life at […] [10]: > 1 h

SMILES: FC(F)(F)c1cccc(Nc2nc(-c3coc4ccccc34)nc(C3CCNCC3)n2)c1
- half-life at 2 µM [1]: > 2 h
- half-life at […] [10]: > 1 h

SMILES: CN(C)c1cccc(Nc2cc(-c3ccccc3)nc(C3=CCNCC3)n2)c1
- t1/2 [1]: > 2 h

SMILES: FC(F)(F)c1cccc(Nc2nc(-c3ccc[nH]3)nc(C3CCNCC3)n2)c1
- t1/2 [1]: > 2 h

SMILES: FC(F)(F)c1cccc(Nc2nc(C3=CCNCC3)nc(-c3ccsc3)n2)c1
- t1/2 [1]: > 2 h

SMILES: FC(F)(F)c1cccc(Nc2nc(-c3ccc4[nH]ncc4c3)nc(C3CCNCC3)n2)c1
- half-life at 2 µM [1]: > 2 h
- half-life at […] [10]: > 1 h

SMILES: FC(F)Oc1cc(Nc2nc(-c3ccccc3)cc(C3CCNCC3)n2)ccn1
- t1/2 [1]: > 2 h
